T cruzi growth-1 = T. cruzi proliferation inhibition. T. cruzi beta-gal in NIH3T3, GalScreen luminescence, 90 h. inhibition, % at 8.34 µM. 77,000 tested, 5.9% active;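 active means mean inhibition above about 93%, with at least 55% of replicates each passing it, limit read from the data, passing the limit was not always enough; inconclusive means only one of those two conditions holds; inactive means neither condition holds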
Pf Dd2 inh = blocks growth of Plasmodium falciparum Dd2 parasites | P. falciparum Dd2 growth, SYBR Green, 72 h; stronger effect = lower value | activity change, % at 10 µM | 94,000 tested, 2.3% active | AID 1159554; in the data active means activity change below about -80%; inconclusive means no clear call, values can overlap the other calls
KDM4C inh = KDM4C (human) demethylase inhibition; inhibition, % at 12.5 µM; AID 720574; Q9H3R0; GST-KDM4C 2-372, H3K9me3 peptide, LANCE TR-FRET; 96,000 tested, 0.15% active;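 active means mean replicate inhibition above about 25%, with at least 55% of replicates also reaching it, limit read from the data, passing the limit was not always enough; inconclusive means only one of those two conditions met; inactive means neither condition met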
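Assay system: GST-GASC-1 enzyme fragment 2-372 | Amount: 10 nM enzyme | Medium: HEPES buffer, pH 7.5, plus ascorbate | Reagent: H3K9me3 peptide substrate, Fe(II), 2-oxoglutarate | Doses: Single-point compound screen | Incubation: 30 min demethylation and 1 h detection at room temperature | Measured by: LANCE TR-FRET, excitation 340 nm, emissions 618 and 671 nm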
IDH1 mut inh = inhibitors of human IDH1 R132H; IDH1 R132H reductase, diaphorase/resazurin fluorescence, 60 min; AID 624101; inhibition, % at 10 µM; 70,000 tested, 0.18% active; O75874; in the data active means inhibition above about 34%; inconclusive means no clear call, values can overlap the other calls; inactive means below about 11%;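 further: 0% = DMSO and 100% = no enzyme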
Target sequence (O75874 whole entry R132H): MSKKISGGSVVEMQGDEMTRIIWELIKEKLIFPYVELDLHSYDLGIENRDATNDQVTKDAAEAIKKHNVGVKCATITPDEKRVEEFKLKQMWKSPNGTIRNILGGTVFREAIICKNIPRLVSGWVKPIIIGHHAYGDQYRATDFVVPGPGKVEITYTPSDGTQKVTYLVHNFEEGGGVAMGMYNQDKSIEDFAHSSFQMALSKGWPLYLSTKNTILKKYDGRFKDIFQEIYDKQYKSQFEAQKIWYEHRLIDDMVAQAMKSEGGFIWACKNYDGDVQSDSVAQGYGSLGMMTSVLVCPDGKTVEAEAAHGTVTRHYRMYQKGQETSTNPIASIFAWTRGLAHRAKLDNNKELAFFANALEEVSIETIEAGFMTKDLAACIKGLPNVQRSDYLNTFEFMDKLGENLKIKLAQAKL
T cruzi growth-2 = Trypanosoma cruzi proliferation inhibition; shares compounds with T cruzi growth-1; T. cruzi beta-gal in NIH3T3, GalScreen luminescence, 90 h; inhibition, % at 8.35 µM; 5,600 tested, 72% active;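 active means mean replicate inhibition above about 95% and at least 55% of replicates individually reaching it, limit read from the data; inconclusive means only one of the two criteria is met; inactive means neither criterion is met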
T cruzi growth-3 = blocks T. cruzi growth in NIH3T3 host cells | 5,600 tested, 21% active | shares compounds with T cruzi growth-1 | inhibition, % at 2.09 µM | T. cruzi beta-gal in NIH3T3, GalScreen luminescence, 90 h;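 active means mean inhibition above about 95%, with at least 55% of replicates also reaching it, limit read from the data; inconclusive means meets just one of the two conditions; inactive means meets neither condition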;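 further: plate controls were neutral control median for no effect and positive control median for full effect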
NIH3T3 tox = kills mouse NIH/3T3 fibroblasts | shares compounds with T cruzi growth-1 | NIH/3T3 viability, CellTiter-Glo ATP luminescence, 90 h | cytotoxicity (signal decrease), % at 8.35 µM | 5,600 tested, 14% active | AID 651742;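 active means mean signal decrease across replicates above about 35% based on untreated-well scatter, with enough replicates individually passing, limit read from the data; inconclusive means no rule stated though some were filed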;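 further: 0% = median of neutral control wells and 100% = median of positive control wells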
NIH3T3 tox 2 = NIH/3T3 (mouse) viability loss; NIH/3T3 viability, CellTiter-Glo ATP luminescence, 90 h; AID 651744; shares compounds with T cruzi growth-1; 5,600 tested, 56% active; inhibition, % at 24.9 µM;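 active means mean loss of cell viability signal at or above a set limit, and enough replicates individually reaching it; inconclusive means meets only the mean limit or only the replicate share; inactive means meets neither condition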;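 further: 0% = median of neutral control wells and 100% = median of positive control wells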
An asterisk follows results filed as active. Shown are actives, neighbours in structure and some others; about 5.9% of the full set was active somewhere.

Screening C[C@@H]1CN([C@H](C)CO)S(=O)(=O)c2ccc(C3=CCCC3)cc2O[C@@H]1CN(C)C(=O)C1CCCCC1 returned T cruzi growth-1 115*, Pf Dd2 inh -51, KDM4C inh 0, T cruzi growth-2 102*, T cruzi growth-3 80, NIH3T3 tox inconclusive and NIH3T3 tox 2 25.
C[C@@H]1CN([C@@H](C)CO)S(=O)(=O)c2ccc(C#CC3CC3)cc2O[C@H]1CN(C)C(=O)c1cccc(F)c1 was read as Pf Dd2 inh 15, KDM4C inh -3 and IDH1 mut inh -1.
Screening C/C=C/c1ccc2c(c1)O[C@H](CN(C)Cc1cccnc1)[C@H](C)CN([C@@H](C)CO)S2(=O)=O returned T cruzi growth-1 inconclusive, Pf Dd2 inh 2, KDM4C inh -1, IDH1 mut inh 2, T cruzi growth-2 75, T cruzi growth-3 -7, NIH3T3 tox 3 and NIH3T3 tox 2 20.
For O=C(Nc1ccccc1F)N1CC(=O)N2[C@H](CO)[C@H](c3ccc(-c4ccccc4)cc3)[C@@H]2C1 the results were Pf Dd2 inh -6 and KDM4C inh -1.
`Cc1ccc2nc(-c3ccccn3)cc(C(=O)NCc3ccccn3)c2c1` gave IDH1 mut inh -1.
For CC(C)CC#Cc1ccc([C@@H]2[C@@H](CO)N3CCCCN(C(=O)c4ccc5c(c4)OCO5)C[C@@H]23)cc1 the results were T cruzi growth-1 91, Pf Dd2 inh -43 and KDM4C inh 0.
O=C(Nc1cc(F)ccc1F)N1CCCCN2[C@H](CO)[C@@H](c3ccc(-c4cncnc4)cc3)[C@@H]2C1 was read as T cruzi growth-1 112*, Pf Dd2 inh -14, KDM4C inh -2, T cruzi growth-2 12, T cruzi growth-3 5, NIH3T3 tox -13 and NIH3T3 tox 2 -6.
Screening C[C@@H]1CN([C@@H](C)CO)C(=O)Cc2cc(NS(=O)(=O)c3ccc(F)cc3)ccc2O[C@H]1CN(C)CC1CCCCC1 returned T cruzi growth-1 106*, Pf Dd2 inh -18, KDM4C inh 2, IDH1 mut inh 2, T cruzi growth-2 112*, T cruzi growth-3 54, NIH3T3 tox 6 and NIH3T3 tox 2 103*.
C[C@@H]1CN([C@@H](C)CO)C(=O)Cc2cc(NC(=O)Cc3ccccc3)ccc2O[C@H]1CN(C)Cc1ccc(C(=O)Nc2ccccc2N)cc1 was read as Pf Dd2 inh -16, KDM4C inh 17 and IDH1 mut inh -1.
For O=C(NCCN1CCCCC1)[C@H]1N[C@H]2c3ccc(-c4ccncc4)c(=O)n3C[C@H]2[C@@H]1CO the results were T cruzi growth-1 102*, Pf Dd2 inh -1, KDM4C inh -2, T cruzi growth-2 -43, T cruzi growth-3 -1, NIH3T3 tox -5 and NIH3T3 tox 2 -21.
For CCCNC(=O)N(C)C[C@@H]1Oc2cc(C#CCC(C)C)ccc2S(=O)(=O)N([C@H](C)CO)C[C@@H]1C the results were T cruzi growth-1 62, Pf Dd2 inh -37, KDM4C inh -1 and IDH1 mut inh 0.
Screening Cc1ccccc1-c1nnc(SCC(=O)Nc2sc3c(c2C#N)CCCC3)n1C returned IDH1 mut inh 0.
For Cc1cc(C)cc(N(CC(=O)O)S(=O)(=O)c2ccccc2)c1 the results were IDH1 mut inh 0.
O=C(CSc1nc2ccccc2c(=O)n1-c1ccc(Cl)cc1)Nc1cccc(Cl)c1 was read as IDH1 mut inh 0.
Screening COc1ccc(S(=O)(=O)Nc2ccc3c(c2)C(=O)N([C@H](C)CO)C[C@@H](C)[C@@H](CN(C)S(=O)(=O)c2cccs2)OCCCC[C@H](C)O3)cc1 returned T cruzi growth-1 100*, Pf Dd2 inh -68, KDM4C inh 0, IDH1 mut inh -12, T cruzi growth-2 90, T cruzi growth-3 15, NIH3T3 tox -23 and NIH3T3 tox 2 -17.
Screening C[C@H]1CN([C@@H](C)CO)S(=O)(=O)c2ccc(C#CC3CC3)cc2O[C@@H]1CN(C)CC1CCOCC1 returned T cruzi growth-1 inconclusive, Pf Dd2 inh -14, KDM4C inh -3, IDH1 mut inh 0, T cruzi growth-2 103*, T cruzi growth-3 78, NIH3T3 tox 14 and NIH3T3 tox 2 99*.
`C[C@@H]1CN([C@@H](C)CO)C(=O)c2cccc(NC(=O)CCCCCC(=O)Nc3ccccc3N)c2O[C@H]1CN(C)S(=O)(=O)c1ccc(Cl)cc1` gave T cruzi growth-1 95*, Pf Dd2 inh -73, KDM4C inh 0, T cruzi growth-2 91, T cruzi growth-3 57, NIH3T3 tox -40 and NIH3T3 tox 2 -12.
For COc1ccc(S(=O)(=O)N(C)C[C@@H]2OCCCC[C@H](C)Oc3ccc(NS(=O)(=O)c4cccs4)cc3C(=O)N([C@@H](C)CO)C[C@H]2C)cc1 the results were T cruzi growth-1 52, Pf Dd2 inh -76, KDM4C inh 1 and IDH1 mut inh 5.
Screening Cn1cnc(S(=O)(=O)N2CC[C@H]3[C@H](CO)Nc4ccc(-c5cccc(F)c5)cc4[C@H]32)c1 returned T cruzi growth-1 110*, Pf Dd2 inh 4, KDM4C inh -1, T cruzi growth-2 99*, T cruzi growth-3 30, NIH3T3 tox -1 and NIH3T3 tox 2 3.
`C[C@@H]1CCCCO[C@H](CN(C)S(=O)(=O)c2ccccc2)[C@H](C)CN([C@@H](C)CO)C(=O)c2cc(NC(=O)Nc3ccc(C(F)(F)F)cc3)ccc2O1` gave T cruzi growth-1 107*, Pf Dd2 inh inconclusive, KDM4C inh 1, IDH1 mut inh 3, T cruzi growth-2 96*, T cruzi growth-3 111*, NIH3T3 tox -1 and NIH3T3 tox 2 14.
Screening C[C@@H]1CCCCO[C@@H](CN(C)C(=O)Nc2ccc3c(c2)OCO3)[C@H](C)CN([C@H](C)CO)C(=O)c2cc(NC(=O)Nc3cccc4ccccc34)ccc2O1 returned Pf Dd2 inh -12, KDM4C inh -1 and IDH1 mut inh 4.
For CC(=O)N1CCCCN2[C@@H](CO)[C@@H](c3ccc(-c4ccc(C)cc4)cc3)[C@@H]2C1 the results were T cruzi growth-1 106*, Pf Dd2 inh 28, KDM4C inh 0, T cruzi growth-2 56, T cruzi growth-3 36, NIH3T3 tox 36* and NIH3T3 tox 2 66*.
`Cc1noc(C)c1S(=O)(=O)Nc1ccc2c(c1)C(=O)N([C@@H](C)CO)C[C@H](C)[C@H](CN(C)C(=O)Nc1ccc(C(F)(F)F)cc1)OCCCC[C@H](C)O2` gave T cruzi growth-1 66, Pf Dd2 inh -46, KDM4C inh 0 and IDH1 mut inh 2.
For C[C@H](CO)N1C[C@H](C)[C@H](CN(C)S(=O)(=O)c2ccccc2)Oc2ncc(C#Cc3ccc(F)cc3)cc2C1=O the results were T cruzi growth-1 inconclusive, Pf Dd2 inh -57, KDM4C inh -3, IDH1 mut inh -1, T cruzi growth-2 107*, T cruzi growth-3 54, NIH3T3 tox 21 and NIH3T3 tox 2 16.
Screening C[C@H](CO)N1C[C@H](C)[C@@H](CN(C)Cc2cccnc2)Oc2cc(-c3ccccc3F)ccc2S1(=O)=O returned T cruzi growth-1 95, Pf Dd2 inh -3, KDM4C inh 3 and IDH1 mut inh 0.

High-throughput results (PubChem)
